Screening results as filed in PubChem BioAssay.
An excerpt weighted towards active compounds, which were near 2.3% of everything screened.
ADAM10 inh = human ADAM10 inhibitors, primary screen, biochemical, QFRET, HTS. recombinant ADAM10, EDANS/DABCYL FRET peptide cleavage, 3 h. hit rate 0.62% among 370,000. inhibition, % at 7 µM. Disintegrin and metalloproteinase domain-containing protein 10 (Homo sapiens), O14672;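 active means inhibition above a per-campaign cutoff equal to the mean of compounds falling between control-based bounds plus 3 SD, cut at about 20% in these data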
ADAM17 inh = ADAM17 inhibitors, primary screen, biochemical, QFRET; Disintegrin and metalloproteinase domain-containing protein 17 (Homo sapiens), P78536; recombinant ADAM17, EDANS/DABCYL FRET peptide cleavage; inhibition, % at 6.95 µM; hit rate 0.83% among 370,000; AID 720648, 2013;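 active means inhibition above the mean of compounds lying between control limits plus 3 SD, set per campaign, cut at about 8.5% in these data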
TbMetRS inhib = T. brucei MetRS inhibitors, primary screen, biochemical, luminescence | methionyl-tRNA synthetase (Trypanosoma brucei brucei) | purified T. brucei MetRS, ATP depletion, Kinase-Glo luminescence | inhibition, % at 11.9 µM | hit rate 0.4% among 360,000 | AID 624268, 2012;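 active means inhibition above a per-plate cutoff of the control wells' mean inhibition plus 3 SD, cut at about 5.5% in these data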
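Assay system: T. brucei methionyl-tRNA synthetase, purified | Medium: HEPES buffer with MgCl2, KCl, DTT, spermine, BSA, pyrophosphatase | Compound: 11.9 µM single point | Incubation: 15 min enzyme-compound preincubation, 2 h reaction, 10 min detection, 25 °C | Measured by: Kinase-Glo luciferase luminescence reporting remaining unconsumed ATP | Measure: % inhibition normalized to control-well medians | Replication: Singlicate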
PLC-beta3 inh = human PLC-beta3 inhibitors, primary screen, biochemical, fluorescence. hit rate 0.18% among 370,000. AID 720704, 2013. Purified PLC-beta3, fluorogenic substrate. inhibition, % at 12.2 µM; in the data active means inhibition above about 11%
PLCg1 inh = PLC-gamma1 enzyme inhibitors, primary screen, biochemical, fluorescence, purified enzyme | inhibition, % at 12.2 µM | 1-phosphatidylinositol 4,5-bisphosphate phosphodiesterase gamma-1 (Homo sapiens), P19174 | fluorogenic substrate | hit rate 0.84% among 370,000; in the data active means inhibition above about 9.5%
Target sequence (P19174 whole entry, looked up): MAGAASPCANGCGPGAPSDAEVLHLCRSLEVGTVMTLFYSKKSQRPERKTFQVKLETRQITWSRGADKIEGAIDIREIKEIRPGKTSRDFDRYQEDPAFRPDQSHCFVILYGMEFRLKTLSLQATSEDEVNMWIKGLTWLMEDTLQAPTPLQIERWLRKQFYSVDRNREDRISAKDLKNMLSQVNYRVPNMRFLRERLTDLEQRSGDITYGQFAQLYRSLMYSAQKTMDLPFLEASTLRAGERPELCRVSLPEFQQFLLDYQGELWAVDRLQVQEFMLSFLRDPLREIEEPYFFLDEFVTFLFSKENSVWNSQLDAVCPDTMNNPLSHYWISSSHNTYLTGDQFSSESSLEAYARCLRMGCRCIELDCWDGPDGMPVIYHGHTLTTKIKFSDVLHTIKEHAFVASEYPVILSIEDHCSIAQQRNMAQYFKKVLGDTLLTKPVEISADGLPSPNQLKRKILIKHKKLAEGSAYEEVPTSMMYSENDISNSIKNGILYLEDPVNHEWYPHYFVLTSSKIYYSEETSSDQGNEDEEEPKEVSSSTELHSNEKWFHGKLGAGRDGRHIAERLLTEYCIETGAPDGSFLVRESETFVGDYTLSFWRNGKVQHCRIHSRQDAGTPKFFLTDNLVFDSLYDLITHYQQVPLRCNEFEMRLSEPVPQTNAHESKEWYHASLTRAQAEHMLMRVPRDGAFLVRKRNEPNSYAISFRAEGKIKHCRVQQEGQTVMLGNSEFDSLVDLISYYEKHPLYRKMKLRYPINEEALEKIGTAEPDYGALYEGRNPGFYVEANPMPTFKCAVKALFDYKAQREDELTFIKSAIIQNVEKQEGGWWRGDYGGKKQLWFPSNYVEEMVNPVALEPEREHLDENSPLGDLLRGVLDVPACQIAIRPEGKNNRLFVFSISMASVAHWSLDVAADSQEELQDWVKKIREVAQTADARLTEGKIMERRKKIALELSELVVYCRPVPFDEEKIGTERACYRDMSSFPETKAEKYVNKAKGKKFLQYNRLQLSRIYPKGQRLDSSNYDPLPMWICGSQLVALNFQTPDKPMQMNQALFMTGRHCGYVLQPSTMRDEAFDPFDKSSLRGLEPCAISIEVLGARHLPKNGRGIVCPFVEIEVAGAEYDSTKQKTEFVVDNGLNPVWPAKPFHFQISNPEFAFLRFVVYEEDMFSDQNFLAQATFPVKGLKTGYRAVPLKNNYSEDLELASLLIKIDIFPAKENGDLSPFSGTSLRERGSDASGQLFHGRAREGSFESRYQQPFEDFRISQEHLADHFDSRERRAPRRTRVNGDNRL
ADAM10 counter = ADAM10 inhibitors, counter-screen for ADAM17 exosite inhibitor project, biochemical, FRET, human ADAM10 | shares compounds with ADAM17 inh | recombinant ADAM10, EDANS/DABCYL FRET peptide cleavage, 3 h | inhibition, % at 6.95 µM | hit rate 47% among 2,900;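 active means mean inhibition over the triplicate runs exceeds the activity threshold set in the earlier primary screen, cut at about 20% in these data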
ADAM17 confirm = ADAM17 inhibitors, hit retest, confirmation, biochemical, QFRET peptide cleavage | inhibition, % at 6.95 µM | shares compounds with ADAM17 inh | AID 743257, 2014 | recombinant ADAM17, EDANS/DABCYL QFRET peptide cleavage | hit rate 65% among 2,900;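 active means mean inhibition across replicates above the hit cutoff set in the primary screen, cut at about 8.5% in these data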
Hits are given with their value; - = inactive; . = no result shown.

SMILES | ADAM10 inh | ADAM17 inh | TbMetRS inhib | PLC-beta3 inh | PLCg1 inh | ADAM10 counter | ADAM17 confirm
CCC(C(=O)O)N1C(=O)/C(=C/c2cccn2C)SC1=S (stereo unspecified) | - | 8.8 | - | - | - | - | 11.6
Cc1cc(C)nc(SCC(=O)NC2CCCCC2C)n1 (stereo unspecified) | - | - | - | - | - | . | .
CC(C)(C)NS(=O)(=O)c1ccc(CCC(=O)NCc2ccc3c(c2)OCO3)cc1 | - | 9.0 | - | - | - | - | -
COc1ccc(CC(=O)N2CCC(Nc3nc4ccccc4n3Cc3ccc(F)cc3)CC2)cc1 | - | 11.0 | - | - | - | 21.0 | 11.6
CCN(C[C@H]1N[C@@](C)(C(=O)OC)[C@H]2C(=O)N(Cc3ccccc3)C(=O)[C@@H]12)S(=O)(=O)c1ccc(C(C)(C)C)cc1 | - | 9.4 | - | - | - | 20.8 | 13.4
CC1CC(C)CN(CCCNC(=O)CN2C(=O)CSc3ccc(S(=O)(=O)N4CCCCC4)cc32)C1 (stereo unspecified) | - | 10.4 | - | - | - | - | 9.8
COc1ccc(C)cc1NC(=O)NNC(=O)C(C)Oc1ccc([N+](=O)[O-])cc1 (stereo unspecified) | - | 9.0 | - | - | - | - | 9.0
Cc1[nH]c(=O)[nH]c(=O)c1S(=O)(=O)Nc1cccc([N+](=O)[O-])c1C | - | - | - | - | - | . | .
COC(=O)c1cc2oc(C)cc2n1CC(=O)Nc1cc(C)cc(C)c1 | - | 9.6 | - | - | - | - | -
O=C(Nc1cccc(F)c1)N(Cc1ccc(Cl)cc1)CC(O)C(F)(F)F (stereo unspecified) | - | 9.9 | - | - | - | 36.0 | 19.6
COc1ccc(N2CCN(C3CCCN(C(=O)C4=C(C)OCCO4)C3)CC2)cc1 (stereo unspecified) | - | - | - | - | - | . | .
C=CCn1c(-c2csc3c2CCC(C)C3)n[nH]c1=S (stereo unspecified) | - | 10.7 | - | - | - | - | 13.1
COc1ccc(OCCNS(=O)(=O)c2ccc3oc4ccccc4c3c2)cc1 | - | - | - | - | - | . | .
COc1cc(CNCCO)cc(Cl)c1OCc1ccccc1Cl | - | - | - | - | - | . | .
CCn1c(COc2ccccc2C)nnc1SCC(=O)N1CCN(c2ccccc2)CC1 | - | - | - | - | - | . | .
COc1ccc(OCC(=O)Nc2ccc(S(=O)(=O)N3CCOCC3)cc2)cc1 | - | - | - | - | - | . | .
Cc1c(C(=O)N2CCN(S(=O)(=O)c3ccccc3)CC2)oc2ccc(Br)cc12 | - | 10.1 | - | - | - | 23.7 | 14.4
Cc1c(C=O)c2ccccn2c1C(=O)c1ccc(F)cc1 | - | 10.1 | - | - | - | - | -
O=C(NCCCc1ccccc1)c1ccc(CS(=O)Cc2ccc(Cl)cc2)o1 (stereo unspecified) | - | - | - | - | - | . | .
COc1ccc(NC(=O)Nc2ccc3c(c2)CC(=O)N([C@H](C)CO)C[C@H](C)[C@H](CN(C)Cc2ccc(C(=O)O)cc2)O3)cc1 | - | 9.0 | - | - | - | - | -
Cc1ccc(NC(=O)CSc2nnc(-c3cc(-c4ccc(Cl)cc4)n[nH]3)n2N)cc1 | - | - | . | - | - | . | .
N#Cc1ccc(-c2ccco2)nc1SCc1ccccc1 | - | - | - | - | - | . | .
CCCN(CC(=O)Nc1ccccc1C)C(=O)c1ccc(N2CCCC(C)C2)c([N+](=O)[O-])c1 (stereo unspecified) | - | - | - | - | - | . | .
COC(=O)c1cc(C(=O)OC)n(Cc2ccc(C)cc2)c1C | - | 9.2 | - | - | - | - | -
O=C(O)CSc1nnc(COc2ccc([N+](=O)[O-])cc2)n1-c1ccccc1 | - | - | - | - | - | . | .
SMILES | ADAM10 inh | ADAM17 inh | TbMetRS inhib | PLC-beta3 inh | PLCg1 inh | ADAM10 counter | ADAM17 confirm
COc1ccc(O)cc1CN1CCN(c2ncc(Cc3ccccc3)cn2)CC1 | - | - | - | - | - | . | .
CC(=O)O[C@@H]1C=C[C@@H](C#Cc2ccc(C(C)(C)C)cc2)O[C@@H]1COC(=O)Nc1ccccc1 | - | 13.3 | . | - | - | 29.3 | 12.7
COc1ccc(C(C)C)cc1S(=O)(=O)Nc1ccccn1 | - | 10.1 | - | - | - | - | -
CCN(CC)C(=O)C1=C(C)N(Cc2ccc(C(C)(C)C)cc2)C(=O)C(CC(=O)NCCCCc2ccccc2)C1 (stereo unspecified) | - | 9.8 | - | - | - | - | -
NC1=NC(c2ccccc2C(F)(F)F)N(c2ccc(F)c(Cl)c2)C(N)=N1 (stereo unspecified) | - | - | - | - | - | . | .
Cc1cccc(Nc2nc(N)c([N+](=O)[O-])c(NCc3ccccc3)n2)c1 | - | 9.2 | - | - | - | - | -
Cc1ccc(N2CC(C(=O)NCc3nnnn3-c3ccc(C)c(C)c3)CC2=O)cc1 (stereo unspecified) | - | - | - | - | - | . | .
O=C(CN1C(=O)NC2(CCCCCCC2)C1=O)Nc1cccc(Br)c1 | - | 9.4 | - | - | - | 19.9 | 12.3
COc1cc(C(O)c2nc(-c3csc4ccccc34)cs2)ccc1F (stereo unspecified) | - | 10.0 | - | - | - | 23.1 | 16.7
O=[N+]([O-])CC(c1ccccc1)P(=O)(c1ccccc1)c1ccccc1 (stereo unspecified) | - | 15.9 | - | - | - | - | 32.0
Cc1csc(NC(=O)CSc2ccc([N+](=O)[O-])cn2)n1 | - | 8.7 | - | - | - | - | -
CC(C)c1ccc(NC(=O)Nc2nc(C(N)CCc3ccccc3)cs2)cc1 (stereo unspecified) | - | - | - | - | - | . | .
CC(C(=O)O)N1C(=O)/C(=C/c2cccn2C)SC1=S (stereo unspecified) | - | - | - | - | - | . | .
CN1/C(=C\C(=O)C[n+]2ccc3ccccc3c2)C(C)(C)c2ccccc21 | - | - | - | - | - | . | .
CCOC(=O)c1c(O)cc(OC)cc1CCc1ccccc1 | - | 9.9 | - | - | - | - | -
COC(=O)C1CN(C2CCCC2)CCS(=O)(=O)N1Cc1ccc(F)cc1 (stereo unspecified) | - | - | . | - | - | . | .
CCCCOc1cc(C)nc(NCc2ccccc2)n1 | - | 11 | - | - | - | - | -
